Measurements as given in ChEMBL document CHEMBL1145439, “Fluorine-18-labeled benzamide analogues for imaging the sigma2 receptor status of solid tumors with positron emission tomography” (J Med Chem, 2007).

Assays:
[1] = Tumor to fat ratio of the drug in mouse EMT6 tumor bearing BALB/c mouse at 10 to 20 uCi after 2 hrs; assay type: ADME
In short: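 Tumor-bearing female Balb/c mice (EMT-6 s.c. allograft, ~0.2 cm3) given 10-20 µCi 18F tracer in saline i.v. via tail vein; ≥4 per group; killed 120 min later. Tissues weighed and gamma-counted; ratio = tumor %ID/g divided by that organ's %ID/g.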

Blood [2] = experiment: Biodistribution in blood of mouse EMT6 tumor bearing BALB/c mouse at 10 to 20 uCi after 5 mins; assay type: ADME, organism-based; settings: in vivo
In short: (§1)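 EMT-6 cells (5×10^5 in 100 µL PBS) implanted s.c. in scapular region of female Balb/c mice (~2 months, 17-22 g); studied 7-10 days later at ~0.2 cm3 tumor. 18F tracer 10-20 µCi in 100-150 µL saline via tail vein; ≥4 mice per time point; tissue removed at sacrifice, weighed, gamma-counted; %ID/g calculated.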

Blood [3] = experiment: Biodistribution in blood of mouse EMT6 tumor bearing BALB/c mouse at 10 to 20 uCi after 30 mins; assay type: ADME, organism-based; settings: in vivo, 0.5 h; in short: as §1
Blood [4] = experiment: Biodistribution in blood of mouse EMT6 tumor bearing BALB/c mouse at 10 to 20 uCi after 60 mins; assay type: ADME, organism-based; settings: in vivo, 1 h; in short: as §1
Blood [5] = experiment: Biodistribution in blood of mouse EMT6 tumor bearing BALB/c mouse at 10 to 20 uCi after 120 mins; assay type: ADME, organism-based; settings: in vivo, 2 h; in short: as §1
Lung [6] = experiment: Biodistribution in lung of mouse EMT6 tumor bearing BALB/c mouse at 10 to 20 uCi after 5 mins; assay type: ADME, organism-based; settings: in vivo; in short: as §1
Lung [7] = experiment: Biodistribution in lung of mouse EMT6 tumor bearing BALB/c mouse at 10 to 20 uCi after 30 mins; assay type: ADME, organism-based; settings: in vivo, 0.5 h; in short: as §1
Lung [8] = experiment: Biodistribution in lung of mouse EMT6 tumor bearing BALB/c mouse at 10 to 20 uCi after 60 mins; assay type: ADME, organism-based; settings: in vivo, 1 h; in short: as §1
Lung [9] = experiment: Biodistribution in lung of mouse EMT6 tumor bearing BALB/c mouse at 10 to 20 uCi after 120 mins; assay type: ADME, organism-based; settings: in vivo, 2 h; in short: as §1
Liver [10] = experiment: Biodistribution in liver of mouse EMT6 tumor bearing BALB/c mouse at 10 to 20 uCi after 5 mins; assay type: ADME, organism-based; settings: in vivo; in short: as §1
Liver [11] = experiment: Biodistribution in liver of mouse EMT6 tumor bearing BALB/c mouse at 10 to 20 uCi after 30 mins; assay type: ADME, organism-based; settings: in vivo, 0.5 h; in short: as §1
Liver [12] = experiment: Biodistribution in liver of mouse EMT6 tumor bearing BALB/c mouse at 10 to 20 uCi after 60 mins; assay type: ADME, organism-based; settings: in vivo, 1 h; in short: as §1
Liver [13] = experiment: Biodistribution in liver of mouse EMT6 tumor bearing BALB/c mouse at 10 to 20 uCi after 120 mins; assay type: ADME, organism-based; settings: in vivo, 2 h; in short: as §1
Kidney [14] = experiment: Biodistribution in kidney of mouse EMT6 tumor bearing BALB/c mouse at 10 to 20 uCi after 5 mins; assay type: ADME, organism-based; settings: in vivo; in short: as §1
Kidney [15] = experiment: Biodistribution in kidney of mouse EMT6 tumor bearing BALB/c mouse at 10 to 20 uCi after 30 mins; assay type: ADME, organism-based; settings: in vivo, 0.5 h; in short: as §1
Kidney [16] = experiment: Biodistribution in kidney of mouse EMT6 tumor bearing BALB/c mouse at 10 to 20 uCi after 60 mins; assay type: ADME, organism-based; settings: in vivo, 1 h; in short: as §1
Kidney [17] = experiment: Biodistribution in kidney of mouse EMT6 tumor bearing BALB/c mouse at 10 to 20 uCi after 120 mins; assay type: ADME, organism-based; settings: in vivo, 2 h; in short: as §1
Muscle tissue [18] = experiment: Biodistribution in muscle of EMT6 tumor bearing BALB/c mouse at 10 to 20 uCi after 5 mins; assay type: ADME, organism-based; settings: in vivo; in short: as §1
Muscle tissue [19] = experiment: Biodistribution in muscle of mouse EMT6 tumor bearing BALB/c mouse at 10 to 20 uCi after 30 mins; assay type: ADME, organism-based; settings: in vivo, 0.5 h; in short: as §1
Muscle tissue [20] = experiment: Biodistribution in muscle of mouse EMT6 tumor bearing BALB/c mouse at 10 to 20 uCi after 60 mins; assay type: ADME, organism-based; settings: in vivo, 1 h; in short: as §1
Muscle tissue [21] = experiment: Biodistribution in muscle of mouse EMT6 tumor bearing BALB/c mouse at 10 to 20 uCi after 120 mins; assay type: ADME, organism-based; settings: in vivo, 2 h; in short: as §1
Adipose tissue [22] = experiment: Biodistribution in fat of mouse EMT6 tumor bearing BALB/c mouse at 10 to 20 uCi after 5 mins; assay type: ADME, organism-based; settings: in vivo; in short: as §1
Adipose tissue [23] = experiment: Biodistribution in fat of mouse EMT6 tumor bearing BALB/c mouse at 10 to 20 uCi after 30 mins; assay type: ADME, organism-based; settings: in vivo, 0.5 h; in short: as §1
Adipose tissue [24] = experiment: Biodistribution in fat of mouse EMT6 tumor bearing BALB/c mouse at 10 to 20 uCi after 60 mins; assay type: ADME, organism-based; settings: in vivo, 1 h; in short: as §1
Adipose tissue [25] = experiment: Biodistribution in fat of mouse EMT6 tumor bearing BALB/c mouse at 10 to 20 uCi after 120 mins; assay type: ADME, organism-based; settings: in vivo, 2 h; in short: as §1
Heart [26] = experiment: Biodistribution in heart of mouse EMT6 tumor bearing BALB/c mouse at 10 to 20 uCi after 5 mins; assay type: ADME, organism-based; settings: in vivo; in short: as §1
Heart [27] = experiment: Biodistribution in heart of mouse EMT6 tumor bearing BALB/c mouse at 10 to 20 uCi after 30 mins; assay type: ADME, organism-based; settings: in vivo, 0.5 h; in short: as §1
Heart [28] = experiment: Biodistribution in heart of mouse EMT6 tumor bearing BALB/c mouse at 10 to 20 uCi after 60 mins; assay type: ADME, organism-based; settings: in vivo, 1 h; in short: as §1
Heart [29] = experiment: Biodistribution in heart of EMT6 tumor bearing BALB/c mouse at 10 to 20 uCi after 120 mins; assay type: ADME, organism-based; settings: in vivo, 2 h; in short: as §1
Brain [30] = experiment: Biodistribution in brain of EMT6 tumor bearing BALB/c mouse at 10 to 20 uCi after 5 mins; assay type: ADME, organism-based; settings: in vivo; in short: as §1
Brain [31] = experiment: Biodistribution in brain of EMT6 tumor bearing BALB/c mouse at 10 to 20 uCi after 30 mins; assay type: ADME, organism-based; settings: in vivo, 0.5 h; in short: as §1
Brain [32] = experiment: Biodistribution in brain of EMT6 tumor bearing BALB/c mouse at 10 to 20 uCi after 60 mins; assay type: ADME, organism-based; settings: in vivo, 1 h; in short: as §1
Brain [33] = experiment: Biodistribution in brain of mouse EMT6 tumor bearing BALB/c mouse at 10 to 20 uCi after 120 mins; assay type: ADME, organism-based; settings: in vivo, 2 h; in short: as §1
Bone [34] = experiment: Biodistribution in bone of mouse EMT6 tumor bearing BALB/c mouse at 10 to 20 uCi after 5 mins; assay type: ADME, organism-based, Bone element; settings: in vivo; in short: as §1
Bone [35] = experiment: Biodistribution in bone of mouse EMT6 tumor bearing BALB/c mouse at 10 to 20 uCi after 30 mins; assay type: ADME, organism-based, Bone element; settings: in vivo, 0.5 h; in short: as §1
Bone [36] = experiment: Biodistribution in bone of mouse EMT6 tumor bearing BALB/c mouse at 10 to 20 uCi after 60 mins; assay type: ADME, organism-based, Bone element; settings: in vivo, 1 h; in short: as §1
Bone [37] = experiment: Biodistribution in bone of mouse EMT6 tumor bearing BALB/c mouse at 10 to 20 uCi after 120 mins; assay type: ADME, organism-based, Bone element; settings: in vivo, 2 h; in short: as §1
EMT6 [38] = experiment: Biodistribution in tumor of mouse EMT6 tumor bearing BALB/c mouse at 10 to 20 uCi after 5 mins; assay type: ADME, organism-based; settings: emt6, 5 min; in short: as §1
EMT6 [39] = experiment: Biodistribution in tumor of EMT6 tumor bearing BALB/c mouse 10 to 20 uCi after 30 mins; assay type: ADME, organism-based; settings: emt6, 0.5 h; in short: as §1
EMT6 [40] = experiment: Biodistribution in tumor of mouse EMT6 tumor bearing BALB/c mouse at 10 to 20 uCi after 60 mins; assay type: ADME, organism-based; settings: emt6, 1 h; in short: as §1
EMT6 [41] = experiment: Biodistribution in tumor of mouse EMT6 tumor bearing BALB/c mouse at 10 to 20 uCi after 120 mins; assay type: ADME, organism-based; settings: emt6, 2 h; in short: as §1
[42] = Displacement of [3H]DTG from sigma 2 receptor in rat liver membrane after 120 mins; assay type: cell membranes
In short: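 Rat liver membranes (~300 µg protein) incubated with ~5 nM [3H]DTG plus 1 µM (+)-pentazocine to mask σ1 sites, 120 min at room temperature; 10 µM haloperidol defines nonspecific binding; filtration and scintillation counting. One-site nonlinear regression IC50, converted to Ki by Cheng-Prusoff; mean ± SEM.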

[43] = Selectivity for rat liver sigma 2 receptor over guinea pig brain sigma 1 receptor

Structure (SMILES): COc1cc2c(cc1OC)CN(CCCCNC(=O)c1cc(Br)ccc1OCC[18F])CC2
- Ratio [1]: 6
- Drug uptake (Blood [2]): 3.57 % ID/g
- Drug uptake (Blood [3]): 2.81 % ID/g
- Drug uptake (Blood [4]): 1.69 % ID/g
- Drug uptake (Blood [5]): 0.52 % ID/g
- Drug uptake (Lung [6]): 12.08 % ID/g
- Drug uptake (Lung [7]): 3.08 % ID/g
- Drug uptake (Lung [8]): 1.6 % ID/g
- Drug uptake (Lung [9]): 0.51 % ID/g
- Drug uptake (Liver [10]): 32.6 % ID/g
- Drug uptake (Liver [11]): 13.12 % ID/g
- Drug uptake (Liver [12]): 5.69 % ID/g
- Drug uptake (Liver [13]): 2.3 % ID/g
- Drug uptake (Kidney [14]): 42.94 % ID/g
- Drug uptake (Kidney [15]): 17.55 % ID/g
- Drug uptake (Kidney [16]): 6.92 % ID/g
- Drug uptake (Kidney [17]): 1.12 % ID/g
- Drug uptake (Muscle tissue [18]): 1.95 % ID/g
- Drug uptake (Muscle tissue [19]): 0.98 % ID/g
- Drug uptake (Muscle tissue [20]): 0.58 % ID/g
- Drug uptake (Muscle tissue [21]): 0.28 % ID/g
- Drug uptake (Adipose tissue [22]): 2.85 % ID/g
- Drug uptake (Adipose tissue [23]): 0.96 % ID/g
- Drug uptake (Adipose tissue [24]): 0.38 % ID/g
- Drug uptake (Adipose tissue [25]): 0.15 % ID/g
- Drug uptake (Heart [26]): 3.74 % ID/g
- Drug uptake (Heart [27]): 1.55 % ID/g
- Drug uptake (Heart [28]): 1.04 % ID/g
- Drug uptake (Heart [29]): 0.4 % ID/g
- Drug uptake (Brain [30]): 1.09 % ID/g
- Drug uptake (Brain [31]): 0.4 % ID/g
- Drug uptake (Brain [32]): 0.32 % ID/g
- Drug uptake (Brain [33]): 0.2 % ID/g
- Drug uptake (Bone [34]): 2.9 % ID/g
- Drug uptake (Bone [35]): 1.17 % ID/g
- Drug uptake (Bone [36]): 1.12 % ID/g
- Drug uptake (Bone [37]): 1.28 % ID/g
- Drug uptake (EMT6 [38]): 3.28 % ID/g
- Drug uptake (EMT6 [39]): 2.59 % ID/g
- Drug uptake (EMT6 [40]): 2.09 % ID/g
- Drug uptake (EMT6 [41]): 0.96 % ID/g

Structure (SMILES): COc1cc2c(cc1OC)CN(CCCCNC(=O)c1cc(Br)ccc1OCCF)CC2
- Ki [42]: 0.65 nM
- Ratio Ki [43]: 1660

Structure (SMILES): COc1cc2c(cc1OC)CN(CCCCNC(=O)c1cc(C)ccc1OCCF)CC2
- Ki [42]: 6.95 nM
- Ratio Ki [43]: 48
